A selection: hits, their analogues and other compounds. The true share with any hit is near 3.4%.
M1 PAM: human M1 muscarinic receptor positive allosteric modulators, primary screen, CHO-K1 cells, Fluo-8 calcium fluorescence, 1536-well; Muscarinic acetylcholine receptor M1 (Homo sapiens), P11229; CHO-K1 hM1, ACh EC20; 0% = ACh EC20, 100% = maximal ACh; activation, % at 3 µM; 0.088% of 360,000 active; in the data active = activation above about 19%, passing the limit was not always enough
TAAR1 antagonist: human TAAR1 antagonists, primary screen, Fluo-8 calcium fluorescence, CHO RD-HGA16 cells | inhibition, % at 3 µM | 1.5% of 360,000 active | Trace amine-associated receptor 1 (Homo sapiens), Q96RJ0 | antagonist | AID 624466, 2012;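 active = inhibition above a per-plate cutoff, the mean inhibition of test compounds on that plate plus 3 SD, cut at about 49% in these data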;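 also: 0% = DMSO plus EC80 beta-PEA response and 100% = DMSO alone without agonist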
Target sequence (Q96RJ0 whole entry, looked up): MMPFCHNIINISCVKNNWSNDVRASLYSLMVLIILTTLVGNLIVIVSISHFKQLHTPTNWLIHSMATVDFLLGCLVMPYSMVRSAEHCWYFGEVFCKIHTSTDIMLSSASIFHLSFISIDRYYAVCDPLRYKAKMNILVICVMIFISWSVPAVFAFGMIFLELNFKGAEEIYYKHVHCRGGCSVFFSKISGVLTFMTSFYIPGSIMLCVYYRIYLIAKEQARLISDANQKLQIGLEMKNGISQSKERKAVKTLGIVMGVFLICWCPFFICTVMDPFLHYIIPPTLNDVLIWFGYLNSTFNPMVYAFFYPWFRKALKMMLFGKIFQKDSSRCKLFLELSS
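Assay system: RD-HGA16 CHO cells with stable hTAAR1 and Gα16 / Reagent: EC80 β-phenethylamine stimulus / Doses: 3 µM, single point / Timing: dye loading 75 min at 37 °C, then 30 min room temperature / Measured by: Fluo-8 intracellular calcium dye fluorescence, real-time kinetic reads / Controls: vehicle wells and EC80 agonist wells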
CHRM1 agonist: human M1 muscarinic receptor agonists, primary screen, Fluo-8 calcium fluorescence, CHO-K1 cells, HTS; CHO-K1 hM1, agonist mode; 0% DMSO, 100% acetylcholine EC100; activation, % at 3 µM; 0.33% of 360,000 active;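 active = activation above the run's mean compound activation plus 3 SD, cut at about 16% in these data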;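 also: peak over basal fluorescence ratio within a 140 s kinetic read after compound addition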
TAAR1 agonist: human TAAR1 agonists, primary screen, Fluo-8 calcium fluorescence, CHO RD-HGA16 cells; 0.99% of 360,000 active; activation, % at 3 µM; vehicle wells 0%, saturating PEA agonist 100%; Trace amine-associated receptor 1 (Homo sapiens), Q96RJ0;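 active = activation above the mean activation of all test compounds in the run plus 3 SD, cut at about 38% in these data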
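System: CHO-derived RD-HGA16 cells with stable Gα16 and human TAAR1. Times: 17-24 h plating, Fluo-8 75 min 37 °C, 30 min RT. Measured by: calcium-sensitive Fluo-8 signal, excitation 470-495, emission 515-575 nm. Read-out basis: % activation relative to PEA EC100 response. Control set: DMSO and PEA EC100. Repeats: no replicates (n 1).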
CHRM1 antagonist: human M1 muscarinic receptor antagonists, primary screen, CHO-K1 cells, Fluo-8 calcium fluorescence, 1536-well; Muscarinic acetylcholine receptor M1 (Homo sapiens), P11229; CHO-K1 hM1, ACh EC80 antagonist; inhibition, % at 3 µM; 1.3% of 360,000 active; AID 588852, 2011;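 active = percent inhibition above its own plate's cutoff, namely the mean of that plate's compound wells plus 3 SD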;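 also: peak over basal fluorescence ratio during 140 s after agonist addition; 0% = ACh EC80 plus DMSO and 100% = DMSO alone without agonist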
* = called active by the depositor; . = no result shown.

SMILES	M1 PAM	TAAR1 antagonist	CHRM1 agonist	TAAR1 agonist	CHRM1 antagonist
O=[N+]([O-])c1ccc(N/N=C2\CC3CC=CC23)c([N+](=O)[O-])c1 (stereo unspecified)	-5.4	-7.3	-3.8	0.4	13.9
O=C(c1cc(=O)[nH]c2ccccc12)N1CCN(S(=O)(=O)c2ccc(Cl)cc2)CC1	-9.7	58.8*	-0.8	29.6	22.7
CCOc1ccc(Cl)cc1-c1cc(C(=O)Nc2ccc(OC)cc2OC)[nH]n1	-11.2	15.5	-3.9	4.1	17.0
OCCC1CN(Cc2cnc(-c3ccccc3)s2)CCN1C1CCCC1 (stereo unspecified)	-27.7	10.8	-9.7	4.5	38.8*
CC(C)Oc1cccc(C(=O)C2CCCN(Cc3cccn3-c3ccccn3)C2)c1 (stereo unspecified)	-23.2	0.7	-4.4	8.7	40.7*
COc1cccc(C(=O)N[C@@H](CC(C)C)C(=O)N2CCC[C@H]2C(=O)NCc2ccccc2)c1	.	-11.0	.	-1.3	.
COC(=O)N1C[C@H](OC(=S)Nc2ccc(OC)cc2OC)[C@H]2C[C@@H]1c1ccccc1O2	.	-59.3	.	0.7	.
CCOC(=O)C1CCCN(C(=O)c2sc(-c3ccccc3)nc2C)CC1 (stereo unspecified)	-1.4	-12.8	0.2	0.8	0.6
Fc1ccc(OCCOCCN2CCCC2)cc1	0.3	-3.0	-5.9	2.4	-5.1
CCCC[C@@H]1CC2=C(C(=O)OC(C)(C)O2)[C@@H](c2ccc(Cl)cc2)O1	.	-15.5	.	0.7	.
O=c1c2cc(N3CCOCC3)ccc2[nH]c(=S)n1CCCN1CCCCCC1	-24.1	5.4	-6.4	1.1	22.9*
Cc1cc(OCc2cc(C(=O)N3CCC(Oc4cccnc4)CC3)no2)cc(C)c1Cl	-8.6	52.5*	-0.9	11.0	30.8*
Cc1ccc(C)c(NC(=S)N2C3CCCC2CC(NC(=O)C2CC2)C3)c1 (stereo unspecified)	-17.6	-14.9	-12.1	8.7	37.5*
COc1ccc(CC2(CO)CCN(CC3=Cc4cc(Cl)ccc4OC3)CC2)cc1	-33.3	11.3	-10.5	17.4	26.6*
COc1ccc(-c2oc3c4c2C(=O)OCCOC4CCC3)cc1 (stereo unspecified)	.	-13.5	.	-1.2	.
CCN1CCN(C2=C(Cl)C(=O)N(Cc3ccccc3)C2=O)CC1	-22.4	9.6	-5.5	-0.9	77.7*
CCOC(=O)c1ccccc1Cc1nc2ccccc2c(=O)[nH]1	-26.0	-8.8	-8.2	1.1	98.0*
C[C@H]1CN([C@@H](C)CO)C(=O)c2cc(Br)cnc2O[C@H]1CN(C)C(=O)Cc1ccccn1	11.6	-4.7	-0.8	5.3	-16.2
CCN=C(NCC)SC1CC(=O)N(c2cccc(OC)c2)C1=O (stereo unspecified)	-14.3	54.9*	-0.2	23.4	32.0*
COC(=O)C1=C(C)N(Cc2ccccc2)C(=S)NC1c1ccc(Cl)cc1 (stereo unspecified)	.	20.6	.	0.0	.
CN(C(=S)Nc1ccc(Oc2ccccc2)cc1)C1CCCCC1	-26.3	19.2	-9.2	7.3	38.9*
CCOc1cc(CNCCSc2nnnn2C)cc(Br)c1OCc1ccccc1	-7.2	12.5	-1.3	17.0	29.1*
O=C(Nc1nnc(SCc2c(Cl)cccc2Cl)s1)C1CC(=O)N(c2ccc3c(c2)OCCO3)C1 (stereo unspecified)	1.7	-9.6	-5.2	1.8	33.2*
COc1ccc(C2CC(=O)C(c3ccc(C(F)(F)F)cc3)=CN2Cc2ccccc2)cc1 (stereo unspecified)	.	-36.6	.	2.2	.
COc1cc(/C=C2\COC/C(=C\c3cc(OC)c(OC)c(OC)c3)C2=O)cc(OC)c1OC	2.7	53.4*	2.1	5.7	-0.2
SMILES	M1 PAM	TAAR1 antagonist	CHRM1 agonist	TAAR1 agonist	CHRM1 antagonist
Cc1ccc(CN(C(=O)CNC(=O)c2cccs2)C(C(=O)NCC2CCCO2)c2ccccc2)cc1 (stereo unspecified)	-27.0	43.5	-1.5	20.6	43.5*
O=[N+]([O-])c1nn(-c2ccc3c(c2)OCCO3)n(O)c1=NC1CCN(Cc2ccccc2)CC1	-25.3	-7.5	-9.1	-0.1	46.8*
O=C(N/N=C/c1cccc(OC(=O)c2cccc(Br)c2)c1)c1cccnc1	-7.4	57.5*	4.7	18.0	19.4
CC(C)CNc1ncnc2c1ncn2[C@H]1CN(Cc2ccc(Cl)cc2)C[C@@H](CO)O1	7.4	5.0	2.0	0.2	-3.2
COc1ccc(NC(=O)C2Cc3c(-c4ccc(Cl)cc4)ccnc3O2)cc1OC (stereo unspecified)	-4.7	3.3	2.3	6.9	8.2
CCOC(=O)C1CCCN(C(=O)/C(=C/c2ccco2)NC(=O)c2ccccc2)C1 (stereo unspecified)	-12.1	9.1	48.2*	17.5	10.7
CCCCNc1cccc2c1S(=O)(=O)N[C@H](C)CO2	.	8.4	.	1.0	.
COc1ccc(NC(=O)c2cc(-c3cc(Cl)ccc3OC)n[nH]2)c(OC)c1	2.9	53.7*	6.4	2.3	5.8
O=C(Nc1ccc(F)cc1)C(c1cc2ccccc2o1)N1CCN(c2ccncc2)CC1 (stereo unspecified)	.	5.3	.	7.5	.
Cc1ccc2c(c1)nnn2C1CCN(S(=O)(=O)c2ccc3ccccc3c2)CC1	-9.7	8.3	-6.7	3.2	3.2
Cc1ccccc1OCc1nc2ccccc2c(=O)n1/N=C/c1cn[nH]c1-c1ccc(Br)cc1	3.8	31.6	2.7	4.7	-2.3
O=C(NCc1ccc(F)cc1)C(c1ccco1)N(C(=O)c1csnn1)c1ccccc1 (stereo unspecified)	12.5	13.4	-3.5	3.8	-9.8
CCN(CC)S(=O)(=O)c1ccc2c(c1)c(=O)c(C(=O)NCCN(C)CCc1ccccc1)cn2C	-3.5	4.6	-4.8	37.1	11.0
CCC(C)NCCOCCOc1ccc(F)cc1 (stereo unspecified)	2.9	4.1	-6.0	0.4	-14.1
Nc1c(C(=O)CSc2nnnn2-c2ccc(O)cc2)c(=O)[nH]c(=O)n1C1CC1	7.1	-31.8	-3.4	0.8	-6.0
COc1cc(/C=C2\CC/C(=C\c3cc(OC)c(OC)c(OC)c3)C2=O)cc(OC)c1OC	8.8	15.1	-4.5	1.7	-12.2
COc1ccc(N(CC(=O)Nc2ccc3c(c2)OCO3)S(=O)(=O)c2ccccc2)c(OC)c1	-4.2	56.2*	-2.5	12.8	17.8
CCOC(=O)C1CCCN(Cc2c(C(=O)N3CCOCC3)nc3ccccn23)C1 (stereo unspecified)	-9.9	-26.7	22.6*	9.6	13.9
O=C1N[C@H](Cc2ccccc2)COC(=O)[C@H](Cc2ccc(F)cc2)CC/C=C/C[C@@H]1CC(=O)N(CCO)Cc1ccccc1	-3.6	64.2*	-0.3	44.2*	25.3
CCC(C)NCCCOc1ccc(Cl)cc1C(C)(C)C (stereo unspecified)	9.6	-17.6	-1.2	4.2	-8.3
Cc1ccc(S(=O)(=O)N2CCC(C(=O)N3CCC[C@H]3C(=O)NC3CCS(=O)(=O)C3)CC2)cc1 (stereo partly specified)	-17.1	3.3	-1.7	6.6	54.0*
COc1ccc(CN2CCCC(C(=O)Nc3cccc(-n4cccn4)c3)C2)cc1 (stereo unspecified)	-14.7	-1.5	-3.1	8.4	16.1
